Test results taken from ChEMBL document CHEMBL1143088, “Non-acidic pyrazole EP1 receptor antagonists with in vivo analgesic efficacy” (Bioorg Med Chem Lett, 2008).

Assays:
Brain [1] = experiment: Drug uptake in FCA-induced hypersensitivity rat brain at 3 mg/kg, po administered with DMSO as vehicle; assay type: ADME, organism-based; design: dose 3 mg/kg, route oral; settings: in vivo, read-out: Drug uptake
Method in brief: (§1)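 CFA inflammatory pain rats dosed orally at 1, 3, 10 and 30 mg/kg in 2% DMSO and 20% Kleptose water; weight-bearing readout and blood/brain samples taken 1 h post-dose. Blood levels mean of seven rats; brain levels mean of two or three rats; Br:Bl average of three rats.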

Brain [2] = experiment: Drug uptake in FCA-induced hypersensitivity rat brain at 10 mg/kg, po administered with DMSO as vehicle; assay type: ADME, organism-based; design: dose 10 mg/kg, route oral; settings: in vivo, read-out: Drug uptake; method in brief: as §1
Brain [3] = experiment: Drug uptake in FCA-induced hypersensitivity rat brain at 30 mg/kg, po administered with DMSO as vehicle; assay type: ADME, organism-based; design: dose 30 mg/kg, route oral; settings: in vivo, read-out: Drug uptake; method in brief: as §1
[4] = Ratio of drug level in brain to blood in FCA-induced hypersensitivity rat at 1 mg/kg, po administered with DMSO as vehicle; assay type: ADME, organism-based; design: dose 1 mg/kg, route oral; method in brief: as §1
[5] = Ratio of drug level in brain to blood in FCA-induced hypersensitivity rat at 3 mg/kg, po administered with DMSO as vehicle; assay type: ADME, organism-based; design: dose 3 mg/kg, route oral; method in brief: as §1
[6] = Ratio of drug level in brain to blood in FCA-induced hypersensitivity rat at 10 mg/kg, po administered with DMSO as vehicle; assay type: ADME, organism-based; design: dose 10 mg/kg, route oral; method in brief: as §1
[7] = Ratio of drug level in brain to blood in FCA-induced hypersensitivity rat at 30 mg/kg, po administered with DMSO as vehicle; assay type: ADME, organism-based; design: dose 30 mg/kg, route oral; method in brief: as §1
[8] = Drug level in Sprague-Dawley rat brain at steady state at […], iv after 18 hrs; assay type: ADME, organism-based; design: route intravenous; settings: read-out: Drug uptake
Method in brief: (§2)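 Male Sprague–Dawley rat given iv infusion over 18 h at 5 mL/kg/h (0.518 mg/kg/h) in 0.9% saline with 2% DMSO, 20% Kleptose. Serial blood samples every 15 min over last hour to confirm steady state; after 18 h blood taken, rat culled, brain homogenized; blood and brain analysed by LC/MS/MS.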

[9] = Drug level in Sprague-Dawley rat blood at steady state at […], iv after 18 hrs; assay type: ADME, organism-based; design: route intravenous; settings: whole blood, read-out: Drug uptake; method in brief: as §2
[10] = Clearance at steady state in Sprague-Dawley rat blood at […], iv after 18 hrs; assay type: ADME, organism-based; design: route intravenous; settings: whole blood; method in brief: as §2
[11] = biological target: T1, Prostaglandin E2 receptor EP1 subtype (Homo sapiens, UniProt P34995); experiment: Displacement of [3H]PGE2 from human PGE2-EP1 receptor expressed in CHO-K1 cells; assay type: cell-based
T1 sequence (P34995 whole entry): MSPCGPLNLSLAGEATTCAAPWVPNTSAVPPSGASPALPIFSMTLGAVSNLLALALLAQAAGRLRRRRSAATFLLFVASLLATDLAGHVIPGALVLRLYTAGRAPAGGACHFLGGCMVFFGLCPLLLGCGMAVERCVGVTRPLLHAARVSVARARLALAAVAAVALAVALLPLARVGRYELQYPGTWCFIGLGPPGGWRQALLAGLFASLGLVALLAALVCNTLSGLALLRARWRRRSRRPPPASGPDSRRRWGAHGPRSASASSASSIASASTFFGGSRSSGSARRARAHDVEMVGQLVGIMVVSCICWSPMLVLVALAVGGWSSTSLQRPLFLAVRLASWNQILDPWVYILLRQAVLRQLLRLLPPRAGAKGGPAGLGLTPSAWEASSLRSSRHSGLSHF

[12] = Distribution coefficient, logD at pH 7.4; assay type: physicochemical; settings: octanol/water
Method in brief: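 Distribution coefficient between n-octanol and water buffered to pH 7.4; log10 of ratio of equilibrium concentrations of all species.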

[13] = Clearance in blood in rat at 10 mL/h/kg, iv; assay type: ADME, organism-based; settings: whole blood
Method in brief: (§3)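 Male rats (n = 1 per compound) dosed iv at 10 mL/h/kg over 1 h via femoral vein cannula, target 1 mg free compound/kg, formulated at 0.1 mg/mL in 0.9% saline with 2% DMSO and 10–20% Kleptose (some with a molar equivalent NaOH), filtered before dosing.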

[14] = Volume of distribution at steady state in rat at 10 mL/h/kg, iv; assay type: ADME, organism-based; settings: in vivo, read-out: Vdss; method in brief: as §3
[15] = Half life in rat at 10 mL/h/kg, iv; assay type: ADME, organism-based; settings: in vivo; method in brief: as §3
[16] = biological target: T1, Prostaglandin E2 receptor EP1 subtype; experiment: Antagonist activity at PGE2-EP1 receptor assessed as PGE2-induced response by schild analysis; assay type: functional; settings: read-out: pA2 (converted)
Rattus norvegicus = experiment: Reversal of FCA-induced hypersensitivity in orally dosed rat assessed as reduction in weight bearing administered with DMSO as vehicle; assay type: functional; settings: po
Method in brief: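 The CFA inflammatory pain model used rats dosed orally at 1, 3, 10 and 30 mg/kg in 2% DMSO and 20% Kleptose in water. Weight bearing was the efficacy readout at 1 h post-dose. Blood (seven rats) and brain (two to three rats) were sampled at that time. ED50 was given in mg/kg.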

[17] = Ratio of drug level in brain to blood in Sprague-Dawley rat at […], iv; assay type: ADME, organism-based; design: route intravenous; method in brief: as §2
[18] = biological target: T1, Prostaglandin E2 receptor EP1 subtype; experiment: Antagonist activity at PGE2-EP1 receptor assessed as PGE2-induced intracellular calcium mobilization; assay type: functional, cell-based
[19] = biological target: T2, Prostaglandin E2 receptor EP3 subtype (Homo sapiens, UniProt P43115); experiment: Antagonist activity at PGE2-EP3 receptor assessed as PGE2-induced intracellular calcium mobilization; assay type: functional, cell-based
T2 sequence (P43115 whole entry): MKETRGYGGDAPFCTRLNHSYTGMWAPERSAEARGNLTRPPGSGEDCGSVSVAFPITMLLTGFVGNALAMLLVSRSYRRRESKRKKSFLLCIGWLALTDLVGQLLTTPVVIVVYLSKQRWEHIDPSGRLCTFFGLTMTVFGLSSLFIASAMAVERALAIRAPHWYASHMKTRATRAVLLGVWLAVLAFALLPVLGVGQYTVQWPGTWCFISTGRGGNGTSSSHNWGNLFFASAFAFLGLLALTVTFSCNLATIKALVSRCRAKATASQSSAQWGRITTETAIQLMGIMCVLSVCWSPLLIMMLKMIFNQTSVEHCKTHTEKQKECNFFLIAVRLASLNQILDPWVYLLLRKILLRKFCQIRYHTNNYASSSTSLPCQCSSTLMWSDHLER

Cytochrome P450 1A2 = biological target: T3, Cytochrome P450 1A2 (Homo sapiens, UniProt P05177); experiment: Inhibition of CYP1A2; assay type: ADME
T3 sequence (P05177 whole entry): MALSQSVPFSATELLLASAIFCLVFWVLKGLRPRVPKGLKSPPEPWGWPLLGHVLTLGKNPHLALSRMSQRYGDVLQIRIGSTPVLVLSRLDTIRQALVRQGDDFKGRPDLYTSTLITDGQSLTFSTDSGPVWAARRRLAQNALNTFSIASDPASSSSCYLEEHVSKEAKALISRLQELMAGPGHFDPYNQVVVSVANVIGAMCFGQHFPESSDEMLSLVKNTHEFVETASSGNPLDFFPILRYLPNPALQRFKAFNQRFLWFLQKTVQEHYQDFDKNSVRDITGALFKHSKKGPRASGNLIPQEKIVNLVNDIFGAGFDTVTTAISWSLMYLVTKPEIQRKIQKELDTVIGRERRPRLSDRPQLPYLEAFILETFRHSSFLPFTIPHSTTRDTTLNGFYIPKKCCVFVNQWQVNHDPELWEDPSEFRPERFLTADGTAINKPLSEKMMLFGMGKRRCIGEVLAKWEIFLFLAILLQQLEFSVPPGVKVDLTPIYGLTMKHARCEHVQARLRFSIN

Cytochrome P450 2C19 = Cytochrome P450 2C19 (Homo sapiens, UniProt P33261); experiment: Inhibition of CYP2C19; assay type: ADME
Cytochrome P450 2C9 = Cytochrome P450 2C9 (Homo sapiens, UniProt P11712); experiment: Inhibition of CYP2C9; assay type: ADME
Cytochrome P450 2D6 = Cytochrome P450 2D6 (Homo sapiens, UniProt P10635); experiment: Inhibition of CYP2D6; assay type: ADME
Cytochrome P450 3A4 = Cytochrome P450 3A4 (Homo sapiens, UniProt P08684); experiment: Inhibition of CYP3A4; assay type: ADME
Blood [20] = experiment: Drug uptake in FCA-induced hypersensitivity rat blood at 1 mg/kg, po administered with DMSO as vehicle; assay type: ADME, organism-based; design: dose 1 mg/kg, route oral; settings: in vivo, read-out: Drug uptake; method in brief: as §1
Blood [21] = experiment: Drug uptake in FCA-induced hypersensitivity rat blood at 3 mg/kg, po administered with DMSO as vehicle; assay type: ADME, organism-based; design: dose 3 mg/kg, route oral; settings: in vivo, read-out: Drug uptake; method in brief: as §1
Blood [22] = experiment: Drug uptake in FCA-induced hypersensitivity rat blood at 10 mg/kg, po administered with DMSO as vehicle; assay type: ADME, organism-based; design: dose 10 mg/kg, route oral; settings: in vivo, read-out: Drug uptake; method in brief: as §1
Blood [23] = experiment: Drug uptake in FCA-induced hypersensitivity rat blood at 30 mg/kg, po administered with DMSO as vehicle; assay type: ADME, organism-based; design: dose 30 mg/kg, route oral; settings: in vivo, read-out: Drug uptake; method in brief: as §1
Brain [24] = experiment: Drug uptake in FCA-induced hypersensitivity rat brain at 1 mg/kg, po administered with DMSO as vehicle; assay type: ADME, organism-based; design: dose 1 mg/kg, route oral; settings: in vivo, read-out: Drug uptake; method in brief: as §1

Cytochrome P450 3A4, sequence (P08684 whole entry): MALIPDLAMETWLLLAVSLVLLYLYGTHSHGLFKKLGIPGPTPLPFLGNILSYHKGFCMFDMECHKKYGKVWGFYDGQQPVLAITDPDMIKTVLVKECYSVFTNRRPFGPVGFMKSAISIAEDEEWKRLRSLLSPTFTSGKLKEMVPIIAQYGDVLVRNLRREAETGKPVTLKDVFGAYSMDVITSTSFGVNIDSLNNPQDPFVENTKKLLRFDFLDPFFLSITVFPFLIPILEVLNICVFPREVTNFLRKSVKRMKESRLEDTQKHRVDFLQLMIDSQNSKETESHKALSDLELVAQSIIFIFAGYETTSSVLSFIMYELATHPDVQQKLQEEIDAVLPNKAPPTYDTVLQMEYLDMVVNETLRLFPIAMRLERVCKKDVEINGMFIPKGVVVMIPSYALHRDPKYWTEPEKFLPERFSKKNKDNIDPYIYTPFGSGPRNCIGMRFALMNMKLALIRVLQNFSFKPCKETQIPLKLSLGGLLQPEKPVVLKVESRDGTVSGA
Cytochrome P450 2D6, sequence (P10635 whole entry): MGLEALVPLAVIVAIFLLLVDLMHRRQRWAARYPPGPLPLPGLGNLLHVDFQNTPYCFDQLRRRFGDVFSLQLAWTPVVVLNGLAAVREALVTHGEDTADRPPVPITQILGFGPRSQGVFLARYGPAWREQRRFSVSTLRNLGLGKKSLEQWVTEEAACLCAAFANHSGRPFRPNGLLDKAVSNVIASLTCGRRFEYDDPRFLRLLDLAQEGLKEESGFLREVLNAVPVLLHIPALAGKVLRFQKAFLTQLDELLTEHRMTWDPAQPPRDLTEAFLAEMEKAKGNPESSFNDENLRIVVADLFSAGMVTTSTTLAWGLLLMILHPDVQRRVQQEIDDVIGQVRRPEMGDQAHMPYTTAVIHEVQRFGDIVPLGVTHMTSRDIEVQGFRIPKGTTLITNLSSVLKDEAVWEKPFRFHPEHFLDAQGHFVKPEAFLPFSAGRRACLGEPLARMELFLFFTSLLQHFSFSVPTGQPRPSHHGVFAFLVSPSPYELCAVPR
Cytochrome P450 2C9, sequence (P11712 whole entry): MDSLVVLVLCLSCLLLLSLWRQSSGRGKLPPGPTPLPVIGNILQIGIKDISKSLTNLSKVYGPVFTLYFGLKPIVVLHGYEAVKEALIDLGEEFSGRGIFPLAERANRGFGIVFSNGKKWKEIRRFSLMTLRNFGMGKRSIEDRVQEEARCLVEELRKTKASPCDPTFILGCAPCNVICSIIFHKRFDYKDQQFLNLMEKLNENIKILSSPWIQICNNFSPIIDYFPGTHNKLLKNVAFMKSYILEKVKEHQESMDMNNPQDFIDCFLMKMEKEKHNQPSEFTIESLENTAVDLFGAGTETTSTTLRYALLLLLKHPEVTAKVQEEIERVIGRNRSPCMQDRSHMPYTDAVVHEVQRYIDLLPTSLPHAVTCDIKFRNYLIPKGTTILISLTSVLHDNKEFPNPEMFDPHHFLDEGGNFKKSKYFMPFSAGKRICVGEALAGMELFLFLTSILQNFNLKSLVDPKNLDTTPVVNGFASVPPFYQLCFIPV
Cytochrome P450 2C19, sequence (P33261 whole entry): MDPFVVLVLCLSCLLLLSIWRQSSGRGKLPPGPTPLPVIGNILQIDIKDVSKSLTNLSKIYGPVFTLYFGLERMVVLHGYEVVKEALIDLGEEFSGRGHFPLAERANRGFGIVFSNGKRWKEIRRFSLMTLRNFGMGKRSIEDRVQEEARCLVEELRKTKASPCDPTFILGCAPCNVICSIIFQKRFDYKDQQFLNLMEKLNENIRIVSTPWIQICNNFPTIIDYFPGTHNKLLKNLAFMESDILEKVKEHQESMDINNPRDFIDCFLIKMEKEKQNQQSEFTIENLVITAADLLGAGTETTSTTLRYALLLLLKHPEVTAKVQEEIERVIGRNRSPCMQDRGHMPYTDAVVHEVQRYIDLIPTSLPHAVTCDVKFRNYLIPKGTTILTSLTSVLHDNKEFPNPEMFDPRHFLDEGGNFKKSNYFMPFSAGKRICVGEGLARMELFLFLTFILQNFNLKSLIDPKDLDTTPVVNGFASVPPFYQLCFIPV

Cc1cc(NC(=O)OC(C)(C)C)nn1Cc1cc(Cl)ccc1OCc1ccccc1
concentration (Brain [1]): 473 nM | concentration (Brain [2]): 781 nM | concentration (Brain [3]): 836 nM | Kp [4]: 2.66 | Kp [5]: 2.66 | Kp [6]: 2.26 | Kp [7]: 2.73 | concentration at 18 h [8]: 1400 nM | concentration at 18 h [9]: 408 nM | clearance [10]: 54 mL/min/kg | IC50 [11]: 0.0251 µM | logD [12]: > 3.7 | clearance [13]: 42 mL/min/kg | Vd [14]: 8.6 L/kg | half-life [15]: 3 h | Kb [16]: 0.0501 µM | ED50 (Rattus norvegicus): 5.36 mg/kg | Kp [17]: 3.44 | Ki [18]: 0.0158 µM | Ki [19]: > 10 µM | IC50 (Cytochrome P450 1A2): > 100 µM | IC50 (Cytochrome P450 2C19): > 100 µM | IC50 (Cytochrome P450 2C9): 16 µM | IC50 (Cytochrome P450 2D6): > 100 µM | IC50 (Cytochrome P450 3A4): > 100 µM | concentration (Blood [20]): 57 nM | concentration (Blood [21]): 210 nM | concentration (Blood [22]): 302 nM | concentration (Blood [23]): 299 nM | concentration (Brain [24]): 106 nM
